Test system: HEK-293T
Test: Multiplex assay against HEK293T;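 on Population Tubulin-Different-Phenotype (%): share of the cells with healthy nuclei that show this phenotype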
Type: toxicity, cell-based
Conditions: human
Summary of the method: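 With compound added, live cells were imaged on a CQ1 microscope at 37°C and 5% CO2; staining with Hoechst33342, BioTracker Green Microtubule Cytoskeleton Dye, MitoTracker Red and Annexin V Alexa Fluor 680 had been done at seeding. The CellPathfinder machine-learning gating scheme split cells into Hoechst high-intensity objects or normal cells, normal cells into healthy, pyknosed or fragmented nuclei, and pyknosed cells into mitotic or apoptotic. The tubulin, mitochondrial-mass and membrane-permeability phenotypes are per cents of healthy-nucleus cells.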

[1] = 12 h, 1 µM, compound concentration 1 uM, replicate 1
[2] = 12 h, 1 µM, compound concentration 1 uM, replicate 2
[3] = 12 h, 10 µM, compound concentration 10 uM, replicate 1
[4] = 12 h, 10 µM, compound concentration 10 uM, replicate 2
[5] = 24 h, 1 µM, compound concentration 1 uM, replicate 1
[6] = 24 h, 1 µM, compound concentration 1 uM, replicate 2
[7] = 24 h, 10 µM, compound concentration 10 uM, replicate 1
[8] = 24 h, 10 µM, compound concentration 10 uM, replicate 2
[9] = 48 h, 1 µM, compound concentration 1 uM, replicate 1
[10] = 48 h, 1 µM, compound concentration 1 uM, replicate 2
[11] = 48 h, 10 µM, compound concentration 10 uM, replicate 1
[12] = 48 h, 10 µM, compound concentration 10 uM, replicate 2

O=c1cc(N2CCOCC2)oc2c(-c3cccc4c3sc3ccccc34)cccc12
Population Apoptotic (%) [1]: 46%
Population Fragmented Nuclei (%) [1]: 7%
Population Hoechst High Intensity Objects (%) [1]: 12%
Population Membrane Permeable-Phenotype (%) [1]: 3%
Population Mitochondria Different-Phenotype (%) [1]: 92%
Population Mitotic Cells (%) [1]: 53%
Population Normal (%) [1]: 87%
Population Pyknosed Nuclei (%) [1]: 52%
Population Tubulin-Different-Phenotype (%) [1]: 58%
Total Cell Count [1]: 283
Population Apoptotic (%) [2]: 14%
Population Fragmented Nuclei (%) [2]: 5%
Population Healthy Nuclei (%) [2]: 40%
Population Hoechst High Intensity Objects (%) [2]: 4%
Population Membrane Permeable-Phenotype (%) [2]: 1%
Population Mitochondria Different-Phenotype (%) [2]: 20%
Population Mitotic Cells (%) [2]: 85%
Population Normal (%) [2]: 95%
Population Pyknosed Nuclei (%) [2]: 53%
Population Tubulin-Different-Phenotype (%) [2]: 19%
Total Cell Count [2]: 224
Population Apoptotic (%) [3]: 61%
Population Fragmented Nuclei (%) [3]: 16%
Population Healthy Nuclei (%) [3]: 14%
Population Hoechst High Intensity Objects (%) [3]: 14%
Population Membrane Permeable-Phenotype (%) [3]: 8%
Population Mitochondria Different-Phenotype (%) [3]: 100%
Population Mitotic Cells (%) [3]: 38%
Population Normal (%) [3]: 85%
Population Pyknosed Nuclei (%) [3]: 68%
Population Tubulin-Different-Phenotype (%) [3]: 91%
Total Cell Count [3]: 192
Population Apoptotic (%) [4]: 49%
Population Fragmented Nuclei (%) [4]: 8%
Population Healthy Nuclei (%) [4]: 7%
Population Hoechst High Intensity Objects (%) [4]: 6%
Population Mitochondria Different-Phenotype (%) [4]: 91%
Population Mitotic Cells (%) [4]: 50%
Population Normal (%) [4]: 93%
Population Pyknosed Nuclei (%) [4]: 83%
Population Tubulin-Different-Phenotype (%) [4]: 83%
Total Cell Count [4]: 172
Population Apoptotic (%) [5]: 53%
Population Fragmented Nuclei (%) [5]: 9%
Population Healthy Nuclei (%) [5]: 44%
Population Hoechst High Intensity Objects (%) [5]: 12%
Population Membrane Permeable-Phenotype (%) [5]: 2%
Population Mitochondria Different-Phenotype (%) [5]: 77%
Population Mitotic Cells (%) [5]: 46%
Population Normal (%) [5]: 87%
Population Pyknosed Nuclei (%) [5]: 46%
Population Tubulin-Different-Phenotype (%) [5]: 40%
Total Cell Count [5]: 310
Population Apoptotic (%) [6]: 16%
Population Fragmented Nuclei (%) [6]: 3%
Population Healthy Nuclei (%) [6]: 60%
Population Hoechst High Intensity Objects (%) [6]: 4%
Population Membrane Permeable-Phenotype (%) [6]: 3%
Population Mitochondria Different-Phenotype (%) [6]: 22%
Population Mitotic Cells (%) [6]: 83%
Population Normal (%) [6]: 95%
Population Pyknosed Nuclei (%) [6]: 36%
Population Tubulin-Different-Phenotype (%) [6]: 38%
Total Cell Count [6]: 272
Population Apoptotic (%) [7]: 61%
Population Fragmented Nuclei (%) [7]: 15%
Population Healthy Nuclei (%) [7]: 12%
Population Hoechst High Intensity Objects (%) [7]: 16%
Population Membrane Permeable-Phenotype (%) [7]: 0%
Population Mitochondria Different-Phenotype (%) [7]: 100%
Population Mitotic Cells (%) [7]: 38%
Population Normal (%) [7]: 83%
Population Pyknosed Nuclei (%) [7]: 71%
Population Tubulin-Different-Phenotype (%) [7]: 100%
Total Cell Count [7]: 206
Population Apoptotic (%) [8]: 60%
Population Fragmented Nuclei (%) [8]: 7%
Population Healthy Nuclei (%) [8]: 22%
Population Hoechst High Intensity Objects (%) [8]: 2%
Population Mitotic Cells (%) [8]: 39%
Population Normal (%) [8]: 97%
Population Pyknosed Nuclei (%) [8]: 69%
Total Cell Count [8]: 186
Population Apoptotic (%) [9]: 30%
Population Fragmented Nuclei (%) [9]: 17%
Population Healthy Nuclei (%) [9]: 42%
Population Hoechst High Intensity Objects (%) [9]: 9%
Population Membrane Permeable-Phenotype (%) [9]: 2%
Population Mitochondria Different-Phenotype (%) [9]: 44%
Population Mitotic Cells (%) [9]: 70%
Population Normal (%) [9]: 90%
Population Pyknosed Nuclei (%) [9]: 40%
Population Tubulin-Different-Phenotype (%) [9]: 45%
Total Cell Count [9]: 384
Population Apoptotic (%) [10]: 14%
Population Fragmented Nuclei (%) [10]: 7%
Population Healthy Nuclei (%) [10]: 77%
Population Hoechst High Intensity Objects (%) [10]: 3%
Population Membrane Permeable-Phenotype (%) [10]: 3%
Population Mitochondria Different-Phenotype (%) [10]: 6%
Population Mitotic Cells (%) [10]: 85%
Population Normal (%) [10]: 96%
Population Pyknosed Nuclei (%) [10]: 15%
Population Tubulin-Different-Phenotype (%) [10]: 26%
Total Cell Count [10]: 477
Population Apoptotic (%) [11]: 68%
Population Fragmented Nuclei (%) [11]: 24%
Population Healthy Nuclei (%) [11]: 20%
Population Hoechst High Intensity Objects (%) [11]: 17%
Population Membrane Permeable-Phenotype (%) [11]: 0%
Population Mitochondria Different-Phenotype (%) [11]: 100%
Population Mitotic Cells (%) [11]: 31%
Population Normal (%) [11]: 82%
Population Pyknosed Nuclei (%) [11]: 55%
Population Tubulin-Different-Phenotype (%) [11]: 93%
Total Cell Count [11]: 186
Population Apoptotic (%) [12]: 61%
Population Fragmented Nuclei (%) [12]: 8%
Population Healthy Nuclei (%) [12]: 29%
Population Hoechst High Intensity Objects (%) [12]: 8%
Population Mitochondria Different-Phenotype (%) [12]: 94%
Population Mitotic Cells (%) [12]: 38%
Population Normal (%) [12]: 91%
Population Pyknosed Nuclei (%) [12]: 62%
Population Tubulin-Different-Phenotype (%) [12]: 96%
Total Cell Count [12]: 185

CN1CCN(Cc2ccc(Nc3ncc(Cl)c(Nc4ccccc4S(=O)(=O)N(C)C)n3)cc2)CC1 [DUBERMATINIB]
Population Apoptotic (%) [1]: 48%
Population Fragmented Nuclei (%) [1]: 14%
Population Healthy Nuclei (%) [1]: 42%
Population Hoechst High Intensity Objects (%) [1]: 12%
Population Membrane Permeable-Phenotype (%) [1]: 0%
Population Mitochondria Different-Phenotype (%) [1]: 72%
Population Mitotic Cells (%) [1]: 51%
Population Normal (%) [1]: 87%
Population Pyknosed Nuclei (%) [1]: 42%
Population Tubulin-Different-Phenotype (%) [1]: 35%
Total Cell Count [1]: 297
Population Apoptotic (%) [2]: 13%
Population Fragmented Nuclei (%) [2]: 8%
Population Healthy Nuclei (%) [2]: 55%
Population Hoechst High Intensity Objects (%) [2]: 2%
Population Membrane Permeable-Phenotype (%) [2]: 5%
Population Mitochondria Different-Phenotype (%) [2]: 14%
Population Mitotic Cells (%) [2]: 86%
Population Normal (%) [2]: 97%
Population Pyknosed Nuclei (%) [2]: 35%
Population Tubulin-Different-Phenotype (%) [2]: 14%
Total Cell Count [2]: 174
Population Apoptotic (%) [3]: 62%
Population Fragmented Nuclei (%) [3]: 11%
Population Healthy Nuclei (%) [3]: 40%
Population Hoechst High Intensity Objects (%) [3]: 18%
Population Membrane Permeable-Phenotype (%) [3]: 1%
Population Mitochondria Different-Phenotype (%) [3]: 96%
Population Mitotic Cells (%) [3]: 38%
Population Normal (%) [3]: 81%
Population Pyknosed Nuclei (%) [3]: 47%
Population Tubulin-Different-Phenotype (%) [3]: 88%
Total Cell Count [3]: 258
Population Apoptotic (%) [4]: 16%
Population Fragmented Nuclei (%) [4]: 14%
Population Healthy Nuclei (%) [4]: 59%
Population Hoechst High Intensity Objects (%) [4]: 4%
Population Membrane Permeable-Phenotype (%) [4]: 2%
Population Mitochondria Different-Phenotype (%) [4]: 32%
Population Mitotic Cells (%) [4]: 83%
Population Normal (%) [4]: 95%
Population Pyknosed Nuclei (%) [4]: 26%
Population Tubulin-Different-Phenotype (%) [4]: 33%
Total Cell Count [4]: 214
Population Apoptotic (%) [5]: 53%
Population Fragmented Nuclei (%) [5]: 15%
Population Healthy Nuclei (%) [5]: 45%
Population Hoechst High Intensity Objects (%) [5]: 10%
Population Membrane Permeable-Phenotype (%) [5]: 0%
Population Mitochondria Different-Phenotype (%) [5]: 59%
Population Mitotic Cells (%) [5]: 46%
Population Normal (%) [5]: 89%
Population Pyknosed Nuclei (%) [5]: 39%
Population Tubulin-Different-Phenotype (%) [5]: 31%
Total Cell Count [5]: 290
Population Apoptotic (%) [6]: 27%
Population Fragmented Nuclei (%) [6]: 19%
Population Healthy Nuclei (%) [6]: 69%
Population Hoechst High Intensity Objects (%) [6]: 3%
Population Membrane Permeable-Phenotype (%) [6]: 16%
Population Mitochondria Different-Phenotype (%) [6]: 5%
Population Mitotic Cells (%) [6]: 72%
Population Normal (%) [6]: 96%
Population Pyknosed Nuclei (%) [6]: 11%
Population Tubulin-Different-Phenotype (%) [6]: 17%
Total Cell Count [6]: 206
Population Apoptotic (%) [7]: 69%
Population Fragmented Nuclei (%) [7]: 15%
Population Healthy Nuclei (%) [7]: 33%
Population Hoechst High Intensity Objects (%) [7]: 18%
Population Mitochondria Different-Phenotype (%) [7]: 88%
Population Mitotic Cells (%) [7]: 30%
Population Normal (%) [7]: 81%
Population Pyknosed Nuclei (%) [7]: 50%
Population Tubulin-Different-Phenotype (%) [7]: 80%
Total Cell Count [7]: 270
Population Apoptotic (%) [8]: 28%
Population Fragmented Nuclei (%) [8]: 19%
Population Healthy Nuclei (%) [8]: 42%
Population Hoechst High Intensity Objects (%) [8]: 6%
Population Membrane Permeable-Phenotype (%) [8]: 1%
Population Mitochondria Different-Phenotype (%) [8]: 21%
Population Mitotic Cells (%) [8]: 71%
Population Normal (%) [8]: 93%
Population Pyknosed Nuclei (%) [8]: 38%
Population Tubulin-Different-Phenotype (%) [8]: 25%
Total Cell Count [8]: 222
Population Apoptotic (%) [9]: 60%
Population Fragmented Nuclei (%) [9]: 26%
Population Healthy Nuclei (%) [9]: 51%
Population Hoechst High Intensity Objects (%) [9]: 10%
Population Membrane Permeable-Phenotype (%) [9]: 4%
Population Mitochondria Different-Phenotype (%) [9]: 26%
Population Mitotic Cells (%) [9]: 39%
Population Normal (%) [9]: 89%
Population Pyknosed Nuclei (%) [9]: 22%
Population Tubulin-Different-Phenotype (%) [9]: 24%
Total Cell Count [9]: 316
Population Apoptotic (%) [10]: 38%
Population Fragmented Nuclei (%) [10]: 21%
Population Healthy Nuclei (%) [10]: 73%
Population Hoechst High Intensity Objects (%) [10]: 6%
Population Membrane Permeable-Phenotype (%) [10]: 20%
Population Mitochondria Different-Phenotype (%) [10]: 1%
Population Mitotic Cells (%) [10]: 61%
Population Normal (%) [10]: 93%
Population Pyknosed Nuclei (%) [10]: 5%
Population Tubulin-Different-Phenotype (%) [10]: 17%
Total Cell Count [10]: 259
Population Apoptotic (%) [11]: 65%
Population Healthy Nuclei (%) [11]: 24%
Population Hoechst High Intensity Objects (%) [11]: 15%
Population Membrane Permeable-Phenotype (%) [11]: 0%
Population Mitochondria Different-Phenotype (%) [11]: 83%
Population Mitotic Cells (%) [11]: 34%
Population Normal (%) [11]: 84%
Population Pyknosed Nuclei (%) [11]: 58%
Population Tubulin-Different-Phenotype (%) [11]: 70%
Total Cell Count [11]: 267
Population Apoptotic (%) [12]: 29%
Population Fragmented Nuclei (%) [12]: 17%
Population Healthy Nuclei (%) [12]: 36%
Population Hoechst High Intensity Objects (%) [12]: 6%
Population Membrane Permeable-Phenotype (%) [12]: 2%
Population Mitochondria Different-Phenotype (%) [12]: 32%
Population Mitotic Cells (%) [12]: 70%
Population Normal (%) [12]: 93%
Population Pyknosed Nuclei (%) [12]: 46%
Population Tubulin-Different-Phenotype (%) [12]: 35%
Total Cell Count [12]: 210

From ChEMBL document CHEMBL4689842, “EUbOPEN Chemogenomics Library wave 1” (2021)
